One block for each molecule: values may come before it.
Key:
[1] = target: T1, Insulin-like growth factor 1 receptor (Homo sapiens, UniProt P08069); test: Inhibition of GST-tagged IGF1R (957-1367) expressed in baculovirus by time-resolved fluorescence assay
[2] = target: T1, Insulin-like growth factor 1 receptor; test: Inhibition of human IGF1R autophosphorylation in transfected mouse NIH3T3 cells; format: cell-based
Mus musculus [3] = test: Dose normalized AUC (0 to 6 hrs) in po dosed mouse; format: ADME, organism-based; design: time < 6 hr, route oral; conditions: in vivo
In short: (§1)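 Oral dosing in mice; dose-normalized AUC in ng h/mL/(mg/kg) calculated over 0–6 h.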

[4] = target: T1, Insulin-like growth factor 1 receptor; test: Binding affinity to IGF1R by liquid scintillation counting; conditions: read-out: Ki(app)
In short: (§2)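 Activated IGF-1R or IR kinase domains (pre-activated at 500 nM with 1 mM ATP for 30 min in pH 7.2 Hepes/MgCl2/BSA buffer with phosphatase inhibitors) were used at 0.5 nM final. Enzyme and ATP were pre-incubated with inhibitor for 6 h. […] Product was filter-captured and scintillation-counted. IC50 was converted to apparent Ki by Cheng–Prusoff.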

Insulin receptor [5] = target: T2, Insulin receptor (Homo sapiens, UniProt P06213); test: Inhibition of GST-tagged insulin receptor expressed in baculovirus by time-resolved fluorescence assay
In short: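 GST-tagged IR intracellular domain (aa 979–1382), baculovirus-expressed, activated at 2.7 µM with 2 mM ATP in 50 mM Hepes pH 7.5, 10 mM MgCl2, BSA. Phosphopeptide by TRF with streptavidin-allophycocyanin and Eu-anti-phosphotyrosine. n ≥ 2.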

[6] = target: Mitogen-activated protein kinase 14 (Homo sapiens, UniProt Q16539); test: Inhibition of p38alpha
Chain of Mitogen-activated protein kinase 14 (Q16539 whole entry): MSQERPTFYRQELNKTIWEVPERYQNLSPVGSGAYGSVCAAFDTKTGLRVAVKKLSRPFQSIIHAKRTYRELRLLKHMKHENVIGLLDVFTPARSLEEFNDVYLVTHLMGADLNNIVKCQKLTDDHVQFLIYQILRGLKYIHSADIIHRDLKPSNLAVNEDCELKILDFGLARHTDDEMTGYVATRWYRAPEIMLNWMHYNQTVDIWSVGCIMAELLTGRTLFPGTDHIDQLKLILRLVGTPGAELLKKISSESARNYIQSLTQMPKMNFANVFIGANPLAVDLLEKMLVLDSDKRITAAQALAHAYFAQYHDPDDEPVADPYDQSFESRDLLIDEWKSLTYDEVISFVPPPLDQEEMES

[7] = target: Tyrosine-protein kinase Lck (Homo sapiens, UniProt P06239); test: Inhibition of LCK
Chain of Tyrosine-protein kinase Lck (P06239 whole entry): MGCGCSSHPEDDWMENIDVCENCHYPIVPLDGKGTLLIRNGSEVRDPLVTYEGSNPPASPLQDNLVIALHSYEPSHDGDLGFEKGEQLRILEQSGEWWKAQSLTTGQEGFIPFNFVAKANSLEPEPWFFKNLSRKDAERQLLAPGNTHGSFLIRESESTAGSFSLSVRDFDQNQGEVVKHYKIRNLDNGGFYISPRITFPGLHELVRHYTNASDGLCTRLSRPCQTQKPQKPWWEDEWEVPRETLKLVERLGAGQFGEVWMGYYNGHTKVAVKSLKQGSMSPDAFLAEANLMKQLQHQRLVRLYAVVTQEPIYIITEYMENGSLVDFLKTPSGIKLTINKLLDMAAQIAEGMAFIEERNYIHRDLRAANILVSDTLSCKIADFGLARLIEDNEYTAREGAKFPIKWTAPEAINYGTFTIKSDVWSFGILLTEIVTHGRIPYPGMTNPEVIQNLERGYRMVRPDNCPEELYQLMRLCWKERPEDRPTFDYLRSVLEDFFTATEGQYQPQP

[8] = target: Epidermal growth factor receptor (Homo sapiens, UniProt P00533); test: Inhibition of EGFR
Chain of Epidermal growth factor receptor (P00533 whole entry): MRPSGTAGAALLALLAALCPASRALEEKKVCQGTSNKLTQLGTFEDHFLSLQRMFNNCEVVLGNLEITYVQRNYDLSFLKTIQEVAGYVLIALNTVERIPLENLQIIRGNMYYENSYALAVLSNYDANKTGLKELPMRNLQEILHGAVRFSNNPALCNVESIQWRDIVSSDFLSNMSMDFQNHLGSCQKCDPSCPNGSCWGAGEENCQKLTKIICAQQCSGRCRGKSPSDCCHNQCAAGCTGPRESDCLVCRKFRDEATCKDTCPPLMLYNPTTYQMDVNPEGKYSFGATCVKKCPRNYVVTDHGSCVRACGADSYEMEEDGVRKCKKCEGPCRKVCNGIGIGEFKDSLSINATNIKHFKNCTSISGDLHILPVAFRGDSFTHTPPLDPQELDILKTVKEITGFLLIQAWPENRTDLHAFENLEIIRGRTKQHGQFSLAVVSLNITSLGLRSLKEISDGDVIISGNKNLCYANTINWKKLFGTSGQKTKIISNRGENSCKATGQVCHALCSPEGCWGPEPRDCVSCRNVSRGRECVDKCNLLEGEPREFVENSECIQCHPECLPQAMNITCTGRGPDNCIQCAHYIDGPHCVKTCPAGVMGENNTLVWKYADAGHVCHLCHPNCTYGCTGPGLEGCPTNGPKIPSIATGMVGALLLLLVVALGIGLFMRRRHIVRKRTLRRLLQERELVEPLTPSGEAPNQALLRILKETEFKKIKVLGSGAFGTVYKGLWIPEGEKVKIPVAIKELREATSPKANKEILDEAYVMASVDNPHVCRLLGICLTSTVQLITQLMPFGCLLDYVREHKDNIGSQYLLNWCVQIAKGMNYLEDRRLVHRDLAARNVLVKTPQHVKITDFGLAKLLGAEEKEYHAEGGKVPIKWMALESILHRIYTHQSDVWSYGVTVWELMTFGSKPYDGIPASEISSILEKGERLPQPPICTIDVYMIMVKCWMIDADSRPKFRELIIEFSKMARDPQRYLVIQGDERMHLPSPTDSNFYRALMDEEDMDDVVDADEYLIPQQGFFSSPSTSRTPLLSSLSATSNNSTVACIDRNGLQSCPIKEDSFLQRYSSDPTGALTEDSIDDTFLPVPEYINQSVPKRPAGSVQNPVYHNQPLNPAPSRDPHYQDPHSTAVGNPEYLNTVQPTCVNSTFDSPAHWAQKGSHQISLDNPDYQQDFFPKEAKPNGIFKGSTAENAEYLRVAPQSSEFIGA

[9] = Clearance in po dosed mouse; format: ADME, organism-based; conditions: in vivo
[10] = target: Receptor tyrosine-protein kinase erbB-2 (Homo sapiens, UniProt P04626); test: Inhibition of ErbB2
[11] = target: Serine/threonine-protein kinase B-raf (Homo sapiens, UniProt P15056, V600E); test: Inhibition of B-raf V600E mutant
Chain of Serine/threonine-protein kinase B-raf (P15056 2-766 V600E limits assumed): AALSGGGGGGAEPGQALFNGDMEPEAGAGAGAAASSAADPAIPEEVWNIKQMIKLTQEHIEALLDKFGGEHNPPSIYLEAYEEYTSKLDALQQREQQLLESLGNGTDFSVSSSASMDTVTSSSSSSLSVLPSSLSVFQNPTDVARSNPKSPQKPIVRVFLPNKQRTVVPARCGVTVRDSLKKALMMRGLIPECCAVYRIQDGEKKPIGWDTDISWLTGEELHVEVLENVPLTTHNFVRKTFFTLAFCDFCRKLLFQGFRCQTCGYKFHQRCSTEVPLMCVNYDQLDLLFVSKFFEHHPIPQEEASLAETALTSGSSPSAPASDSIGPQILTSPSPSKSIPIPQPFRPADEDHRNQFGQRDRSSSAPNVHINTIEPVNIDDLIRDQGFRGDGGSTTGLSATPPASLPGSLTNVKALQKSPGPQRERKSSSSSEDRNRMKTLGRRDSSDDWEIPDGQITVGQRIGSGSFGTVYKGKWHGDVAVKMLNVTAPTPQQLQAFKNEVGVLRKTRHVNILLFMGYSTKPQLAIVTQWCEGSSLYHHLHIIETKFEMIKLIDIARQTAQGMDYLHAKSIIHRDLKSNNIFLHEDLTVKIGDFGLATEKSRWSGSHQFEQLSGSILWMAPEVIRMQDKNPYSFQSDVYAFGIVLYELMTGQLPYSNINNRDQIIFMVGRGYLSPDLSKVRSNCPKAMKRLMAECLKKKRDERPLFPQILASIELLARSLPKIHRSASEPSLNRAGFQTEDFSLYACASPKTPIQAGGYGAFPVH

Insulin receptor [12] = target: T2, Insulin receptor; test: Binding affinity to insulin receptor by liquid scintillation counting; conditions: read-out: Ki(app); in short: as §2
Aurora kinase A = target: T3, Aurora kinase A (Homo sapiens, UniProt O14965); test: Inhibition of Aurora A
T3 sequence (O14965 whole entry): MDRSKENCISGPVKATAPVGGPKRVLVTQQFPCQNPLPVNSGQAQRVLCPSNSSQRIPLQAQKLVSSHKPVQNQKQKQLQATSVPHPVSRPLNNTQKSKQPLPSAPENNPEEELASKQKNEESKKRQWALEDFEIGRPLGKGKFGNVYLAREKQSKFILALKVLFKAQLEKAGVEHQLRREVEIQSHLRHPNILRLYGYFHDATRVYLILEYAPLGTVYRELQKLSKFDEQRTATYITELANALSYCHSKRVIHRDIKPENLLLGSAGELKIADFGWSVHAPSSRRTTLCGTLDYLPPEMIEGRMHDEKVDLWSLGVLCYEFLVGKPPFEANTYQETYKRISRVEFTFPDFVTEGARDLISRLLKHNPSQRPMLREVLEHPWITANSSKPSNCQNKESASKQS

Aurora kinase B = Aurora kinase B (Homo sapiens, UniProt Q96GD4); test: Inhibition of Aurora B
Chain of Aurora kinase B (Q96GD4 whole entry): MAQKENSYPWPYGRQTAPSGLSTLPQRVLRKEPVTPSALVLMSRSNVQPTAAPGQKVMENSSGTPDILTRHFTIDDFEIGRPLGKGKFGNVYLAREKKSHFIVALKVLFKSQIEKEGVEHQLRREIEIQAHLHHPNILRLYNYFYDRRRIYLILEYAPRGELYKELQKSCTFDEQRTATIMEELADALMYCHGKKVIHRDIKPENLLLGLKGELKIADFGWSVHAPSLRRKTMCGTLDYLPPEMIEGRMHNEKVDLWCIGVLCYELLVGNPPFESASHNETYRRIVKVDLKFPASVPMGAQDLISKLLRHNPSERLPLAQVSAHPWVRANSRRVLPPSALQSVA

[13] = target: Receptor tyrosine-protein kinase erbB-4 (Homo sapiens, UniProt Q15303); test: Inhibition of ErbB4
Chain of Receptor tyrosine-protein kinase erbB-4 (Q15303 whole entry): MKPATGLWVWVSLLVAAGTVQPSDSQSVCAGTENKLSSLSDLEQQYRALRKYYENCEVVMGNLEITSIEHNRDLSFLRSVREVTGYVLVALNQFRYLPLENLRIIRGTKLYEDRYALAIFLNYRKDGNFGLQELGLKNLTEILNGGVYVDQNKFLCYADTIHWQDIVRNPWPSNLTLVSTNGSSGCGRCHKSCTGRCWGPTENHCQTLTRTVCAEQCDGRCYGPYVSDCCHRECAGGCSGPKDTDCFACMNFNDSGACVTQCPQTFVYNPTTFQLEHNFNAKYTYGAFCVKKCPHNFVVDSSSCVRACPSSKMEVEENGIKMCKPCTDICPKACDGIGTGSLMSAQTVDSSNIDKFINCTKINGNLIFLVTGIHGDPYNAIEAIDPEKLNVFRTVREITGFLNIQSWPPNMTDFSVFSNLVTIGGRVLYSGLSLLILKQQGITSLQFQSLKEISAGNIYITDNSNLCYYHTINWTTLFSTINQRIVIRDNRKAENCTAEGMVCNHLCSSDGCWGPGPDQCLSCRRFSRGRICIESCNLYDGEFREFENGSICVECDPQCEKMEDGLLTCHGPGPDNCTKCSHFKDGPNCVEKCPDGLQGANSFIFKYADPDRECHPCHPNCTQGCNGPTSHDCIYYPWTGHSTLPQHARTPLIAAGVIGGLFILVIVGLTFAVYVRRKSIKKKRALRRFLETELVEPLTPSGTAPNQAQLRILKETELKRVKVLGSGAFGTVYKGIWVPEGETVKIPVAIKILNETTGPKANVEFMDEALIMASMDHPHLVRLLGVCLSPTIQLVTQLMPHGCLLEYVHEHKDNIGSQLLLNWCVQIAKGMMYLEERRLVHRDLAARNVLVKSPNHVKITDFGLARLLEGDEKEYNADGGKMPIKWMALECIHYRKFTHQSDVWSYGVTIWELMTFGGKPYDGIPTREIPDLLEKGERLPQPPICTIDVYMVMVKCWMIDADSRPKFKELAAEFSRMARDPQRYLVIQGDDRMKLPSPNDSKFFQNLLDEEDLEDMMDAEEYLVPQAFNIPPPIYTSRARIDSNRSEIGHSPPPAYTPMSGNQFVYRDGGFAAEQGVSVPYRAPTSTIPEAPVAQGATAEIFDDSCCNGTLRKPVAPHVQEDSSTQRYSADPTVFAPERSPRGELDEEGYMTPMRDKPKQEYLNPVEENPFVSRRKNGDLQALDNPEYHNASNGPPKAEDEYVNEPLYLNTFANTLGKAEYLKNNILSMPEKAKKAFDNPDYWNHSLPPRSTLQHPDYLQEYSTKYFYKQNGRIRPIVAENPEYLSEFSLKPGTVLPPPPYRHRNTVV

Cynomolgus monkey [14] = test: Dose normalized AUC in cynomolgus monkey at 2.1 mg/kg, po; format: ADME, organism-based, Macaca fascicularis; design: dose 2.1 mg/kg, route oral; conditions: in vivo
In short: (§3)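 Compound given as solution in 1.0% DMSO, 20% Captisol in saline (IV) or water (PO); dog PO given as partial suspension. IV doses 0.6–1.3 mg/kg, PO 2.1–7.2 mg/kg by species. Male Sprague–Dawley rats, male beagle dogs, male cynomolgus monkeys. Data over 0–24 h; dose-normalized AUC as ng h/mL/(mg/kg).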

[15] = Clearance in Beagle dog at 7.2 mg/kg, po; format: ADME, organism-based, Canis lupus familiaris; design: dose 7.2 mg/kg, route oral; conditions: in vivo; in short: as §3
COLO 205 = test: Antiproliferative activity against human COLO205 cells after 72 hrs by Celltiter assay; format: functional, cell-based; conditions: COLO 205, 72 h
In short: (§4)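 Cells seeded in 96-well dishes and incubated overnight at 37 °C, then exposed to a range of inhibitor concentrations for 72 h. Proliferation read by CellTiter-Glo luminescence per manufacturer's protocol. IC50 from 4-parameter curve fit.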

Insulin receptor [16] = target: T2, Insulin receptor; test: Inhibition of human insulin receptor autophosphorylation in transfected mouse NIH3T3 cells; format: cell-based
In short: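 NIH-3T3 cells expressing human IR were grown on collagen-coated plates for 24 h, then given inhibitor or DMSO. After 2 h they were stimulated with bovine insulin for 15 min and lysed in RIPA. Lysates were captured overnight at 4 °C on anti-IRβ plates. Phospho-IR was detected by Eu-phosphotyrosine antibody time-resolved fluorescence (340/615 nm), and total IR by anti-IR. IC50 was taken from the phospho/total ratio curves.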

Canis familiaris [17] = test: Volume of distribution at steady state in Beagle dog at 7.2 mg/kg, po; format: ADME, organism-based, Canis lupus familiaris; design: dose 7.2 mg/kg, route oral; conditions: in vivo; in short: as §3
A549 = test: Antiproliferative activity against human A549 cells after 72 hrs by Celltiter assay; format: functional, cell-based; conditions: A549, 72 h; in short: as §4
HFF = test: Antiproliferative activity against HFF cells after 72 hrs by Celltiter assay; format: cell-based; conditions: Homo sapiens; in short: as §4
[18] = Antiproliferative activity against human NCI-H929 cells after 72 hrs by Celltiter assay; format: functional, cell-based; conditions: NCI-H929, 72 h; in short: as §4
[19] = Clearance in cynomolgus monkey at 2.1 mg/kg, po; format: ADME, organism-based, Macaca fascicularis; design: dose 2.1 mg/kg, route oral; conditions: in vivo; in short: as §3
[20] = Oral bioavailability in Beagle dog at 7.2 mg/kg; format: ADME, organism-based, Canis lupus familiaris; conditions: in vivo; in short: as §3
Rattus norvegicus [21] = test: Volume of distribution at steady state in Sprague-Dawley rat at 3 mg/kg, po; format: ADME, organism-based; design: dose 3 mg/kg, route oral; conditions: in vivo; in short: as §3
Canis familiaris [22] = test: Dose normalized AUC in Beagle dog at 7.2 mg/kg, po; format: ADME, organism-based, Canis lupus familiaris; design: dose 7.2 mg/kg, route oral; conditions: in vivo; in short: as §3
[23] = Clearance in Sprague-Dawley rat at 3 mg/kg, po; format: ADME, organism-based; design: dose 3 mg/kg, route oral; conditions: in vivo; in short: as §3
[24] = Oral bioavailability in cynomolgus monkey at 2.1 mg/kg; format: ADME, organism-based, Macaca fascicularis; conditions: in vivo; in short: as §3
[25] = Oral bioavailability in Sprague-Dawley rat at 3 mg/kg; format: ADME, organism-based; conditions: in vivo; in short: as §3
[26] = Antiproliferative activity against human SK-ES cells after 72 hrs by Celltiter assay; format: functional, cell-based; in short: as §4
[27] = Antiproliferative activity against human TC71 cells after 72 hrs by Celltiter assay; format: functional, cell-based; conditions: TC-71, 72 h; in short: as §4
Cynomolgus monkey [28] = test: Volume of distribution at steady state in cynomolgus monkey at 2.1 mg/kg, po; format: ADME, organism-based, Macaca fascicularis; design: dose 2.1 mg/kg, route oral; conditions: in vivo; in short: as §3
Rattus norvegicus [29] = test: Dose normalized AUC in Sprague-Dawley rat at 3 mg/kg, po; format: ADME, organism-based; design: dose 3 mg/kg, route oral; conditions: in vivo; in short: as §3
LP-1 = test: Antiproliferative activity against human LP-1 cells after 72 hrs by Celltiter assay; format: functional, cell-based; conditions: LP-1, 72 h; in short: as §4
Mus musculus [30] = test: Dose normalized AUC (0 to 6 hrs) in mouse at 7.3 mg/kg, po; format: ADME, organism-based; design: time < 6 hr, dose 7.3 mg/kg, route oral; conditions: in vivo; in short: as §1

IC50 [1]: 2 nM
IC50 [2]: 40 nM
AUC (Mus musculus [3]): 494 ng·h/mL
Structure (SMILES): COc1cc(N2CCC(N3CC[C@@H](F)C3)CC2)ccc1Nc1nccc(-c2c(-c3cccc(C(=O)Nc4c(F)cccc4F)c3)nc3ccccn23)n1

Ki [4]: 5.2 nM
IC50 (Insulin receptor [5]): 5 nM
IC50 [6]: 440 nM
IC50 [7]: 1200 nM
IC50 [8]: 57 nM
CL/F [9]: 13.6 mL/min/kg
IC50 [10]: 72 nM
IC50 [11]: 80 nM
Ki (Insulin receptor [12]): 2.2 nM
IC50 (Aurora kinase A): 1600 nM
IC50 [1]: 5 nM
IC50 [2]: 36 nM
IC50 (Aurora kinase B): 200 nM
AUC (Mus musculus [3]): 1060 ng·h/mL
IC50 [13]: 74 nM
Structure (SMILES): COc1cc(N2CCC(N3CCN(S(C)(=O)=O)CC3)CC2)ccc1Nc1nccc(-c2c(-c3cccc(C(=O)Nc4c(F)cccc4F)c3)nc3ccccn23)n1

IC50 [1]: 2 nM
IC50 [2]: 87 nM
Structure (SMILES): O=C(Nc1c(F)cccc1F)c1cccc(-c2nc3ccccn3c2-c2ccnc(Nc3ccc(N4CCC(N5CCCCC5)CC4)cc3)n2)c1

IC50 [1]: 3 nM
IC50 [2]: 65 nM
AUC (Mus musculus [3]): 216 ng·h/mL
Structure (SMILES): COc1cc(N2CCC(N3CCN(C(C)=O)CC3)CC2)ccc1Nc1nccc(-c2c(-c3cccc(C(=O)Nc4c(F)cccc4F)c3)nc3ccccn23)n1

Structure (SMILES): CCc1cc(Nc2nccc(-c3c(-c4ccc(OC)c(C(=O)Nc5c(F)cccc5F)c4)nc4ccccn34)n2)c(OC)cc1N1CCC(N2CCN(S(C)(=O)=O)CC2)CC1
Ki [4]: 1.6 nM
AUC (Cynomolgus monkey [14]): 1070 ng·h/mL
IC50 (Insulin receptor [5]): 25 nM
IC50 [6]: 11000 nM
CL/F [15]: 8.7 mL/min/kg
IC50 [7]: > 3000 nM
IC50 (COLO 205): 124 nM
IC50 (Insulin receptor [16]): 19 nM
Vdss (Canis familiaris [17]): 4.7 L/kg
IC50 (A549): > 20000 nM
IC50 (HFF): > 20000 nM
IC50 [8]: > 10000 nM
IC50 [18]: 81 nM
CL/F [19]: 13.9 mL/min/kg
IC50 [10]: > 10000 nM
bioavailability [20]: 47%
Vdss (Rattus norvegicus [21]): 7.5 L/kg
IC50 [11]: > 2000 nM
AUC (Canis familiaris [22]): 870 ng·h/mL
Ki (Insulin receptor [12]): 1.3 nM
CL/F [23]: 5.8 mL/min/kg
IC50 (Aurora kinase A): > 1500 nM
IC50 [1]: 27 nM
bioavailability [24]: 97%
IC50 [2]: 22 nM
bioavailability [25]: 63%
IC50 [26]: 61 nM
IC50 [27]: 35 nM
Vdss (Cynomolgus monkey [28]): 9.8 L/kg
AUC (Rattus norvegicus [29]): 1220 ng·h/mL
IC50 (Aurora kinase B): 4500 nM
IC50 [13]: > 25000 nM
IC50 (LP-1): 104 nM

IC50 [1]: 1 nM
IC50 [2]: 177 nM
Structure (SMILES): CN(C)CCOc1cccc(Nc2nccc(-c3c(-c4cccc(C(=O)Nc5c(F)cccc5F)c4)nc4ccccn34)n2)c1

IC50 [1]: 4 nM
IC50 [2]: 68 nM
AUC (Mus musculus [3]): 549 ng·h/mL
Structure (SMILES): COc1cc(N2CCC(N3C[C@@H](C)O[C@@H](C)C3)CC2)ccc1Nc1nccc(-c2c(-c3cccc(C(=O)Nc4c(F)cccc4F)c3)nc3ccccn23)n1

IC50 (Insulin receptor [5]): 7 nM
IC50 [6]: 1800 nM
IC50 [7]: 710 nM
IC50 [8]: 22 nM
IC50 [10]: 54 nM
IC50 [11]: 320 nM
IC50 (Aurora kinase A): > 9500 nM
IC50 [1]: 7 nM
IC50 (Aurora kinase B): 1300 nM
IC50 [13]: 140 nM
Structure (SMILES): CCc1cc(Nc2nccc(-c3c(-c4cccc(C(=O)Nc5c(F)cccc5F)c4)nc4ccccn34)n2)c(OC)cc1N1CCC(N2CCN(S(C)(=O)=O)CC2)CC1

IC50 [1]: 2 nM
IC50 [2]: 41 nM
AUC (Mus musculus [3]): 276 ng·h/mL
Structure (SMILES): COc1cc(N2CCC(N3CCOCC3)CC2)ccc1Nc1nccc(-c2c(-c3cccc(C(=O)Nc4c(F)cccc4F)c3)nc3ccccn23)n1

AUC (Mus musculus [30]): 239 ng·h/mL
CL/F [9]: 13.4 mL/min/kg
IC50 [1]: 2 nM
IC50 [2]: 38 nM
Structure (SMILES): COc1cc(N2CCC(N3CCCCC3)CC2)ccc1Nc1nccc(-c2c(-c3cccc(C(=O)Nc4c(F)cccc4F)c3)nc3ccccn23)n1

IC50 [1]: 2 nM
IC50 [2]: 38 nM
AUC (Mus musculus [3]): 121 ng·h/mL
Structure (SMILES): COc1cc(N2CCC(N3CCCC3)CC2)ccc1Nc1nccc(-c2c(-c3cccc(C(=O)Nc4c(F)cccc4F)c3)nc3ccccn23)n1

IC50 [1]: 2 nM
IC50 [2]: 28 nM
AUC (Mus musculus [3]): 203 ng·h/mL
Structure (SMILES): COc1cc(N2CCC(N3CCN(C)CC3)CC2)ccc1Nc1nccc(-c2c(-c3cccc(C(=O)Nc4c(F)cccc4F)c3)nc3ccccn23)n1

Source: ChEMBL document CHEMBL1143280, “Discovery and optimization of imidazo[1,2-a]pyridine inhibitors of insulin-like growth factor-1 receptor (IGF-1R)” (Bioorg Med Chem Lett, 2009)
